Test results from PubChem BioAssay AID504383 (The Scripps Research Institute Molecular Screening Center, 2011).
About 1,200 (48%) of roughly 2,500 compounds were called active. The set was probably picked from earlier hits. Some of the results follow. Values without a mark were called inactive.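 How the source made its calls: active means mean activation above the low control average plus 3 SD, as set in the primary screen (cut at about 12% in these data); inactive means the rest.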

target: Troponin I, cardiac muscle (Homo sapiens) + Troponin T, cardiac muscle (Homo sapiens) + Troponin C, slow skeletal and cardiac muscles (Homo sapiens) (UniProt P19429+P45379+P63316); assay: calcium sensitizers of cardiac thin filaments – biochemical, IANBD-TnC fluorescence, triplicate, confirmation (AID 504383); conditions: IANBD-labeled cardiac RTF, Ca2+ sensitivity fluorescence; at 7.2 µM; stronger effect = higher value; scaled from EC20 to saturating calcium; tested at EC20 calcium, 0.472 mM;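 further: 0% = DMSO at 0.472 mM calcium and 100% = DMSO at 2.9 mM calcium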
How it was run: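 Material: labelled regulated thin filaments; Reagent: 0.472 mM calcium; Incubation: 15 min compound incubation with filaments at 25 °C; Detection: filament fluorescence intensity; Evaluation: fluorescence increase normalised to calcium controls; Benchmarks: low control EC20 calcium, high control EC100 calcium.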

Row | SMILES | activation
1 | Cc1cc(/C=C2\NC(=S)N(C)C2=O)ccc1N1CCCC1 | 26.1% (active)
2 | OCCN=C1CCCc2c1[nH]c1ccc(Cl)cc21 | 10.9%
3 | Cc1ccc(NC(=O)c2cc(C(=O)c3cc(Cl)ccc3O)cn(-c3ccc(C)cc3)c2=O)cc1 | 15.1% (active)
4 | O=C(Nc1nc(-c2nc3ccccc3s2)cs1)C1COc2ccccc2O1 (stereo unspecified) | 43.4% (active)
5 | O=C1N/C(=C\c2ccsc2)C(=O)N1Cc1ccc(F)cc1 | 4.06%
6 | N#CC1(C#N)C(c2ccccc2)OC23CCCCC2C1(C#N)C(=N)O3 (stereo unspecified) | -2.46%
7 | CC1=Nc2ccccc2/C1=C/c1sc(=S)n(-c2cccc(C(=O)O)c2)c1O | 13.1% (active)
8 | O=C(N/N=C/c1sc(N2CCOCC2)nc1-c1ccccc1)c1cccc(S(=O)(=O)N2CCCC2)c1 | 3.15%
9 | N#C/C(=C\c1ccc(N2CCOCC2)o1)C(=O)NC1CCCCC1 | 28.9% (active)
10 | CC(C)(C)OC(=O)N1CCC(Cc2cc(-c3cccnc3)no2)(C(=O)O)CC1 | 15.8% (active)
11 | COc1ccc(/C=C2\SC(=O)NC2=S)cc1OC | 7.81%
12 | C=CCNc1oc(COc2ccc(C)cc2)nc1C#N | 25.2% (active)
13 | Cc1cc(C)nc(NC(=O)c2ccc(Cl)c(Cl)c2)n1 | 12.3% (active)
14 | Cc1cc(N2CCCC2)ccc1/C=C1\NC(=S)N(C)C1=O | 11.3%
15 | O=C1NCCCCC1NS(=O)(=O)c1cccc(C(F)(F)F)c1 (stereo unspecified) | 7.86%
16 | COC(C(=O)Nc1c(F)cccc1F)c1ccccc1 (stereo unspecified) | 13.6% (active)
17 | O=C(CO/N=C/c1ccccc1OC(F)F)NCc1cccs1 | 70.3% (active)
18 | COC(=O)c1cc(NC(=O)c2ccccc2)c(=O)oc1C/C=N\OCc1ccc(Cl)cc1Cl | 3.6%
19 | Cc1ccc(NC(=O)C(C)Sc2nnc(C)n2C2CC2)cc1S(=O)(=O)N1CCOCC1 (stereo unspecified) | 7.55%

Row | SMILES | activation
20 | Cc1ccc(CNc2cccnc2)cc1 | 1.46%
21 | C/C(N)=C(/C#N)C(=O)CSc1n[nH]c(-c2cccs2)n1 | 11.4%
22 | CCCCN1C(=O)/C(=C/C=C2\SCCN2C)SC1=S | 7.61%
23 | CC1CCCCN1C(=O)Cn1nnc(-c2cccnc2)n1 (stereo unspecified) | 5.92%
24 | CCOC(=O)c1cnc2c(C)c(Cl)ccc2c1N1CCOCC1 | 80.7% (active)
25 | CCOC(=O)C1CCCN(C2=NC(=O)/C(=C/c3ccc(O)c(OC)c3)S2)C1 (stereo unspecified) | -0.88%
26 | CCc1ccc2c(COC(=O)CNS(=O)(=O)c3ccc(NC(C)=O)cc3)cc(=O)oc2c1 | 34.8% (active)
27 | COC(=O)C1=COC(C)C2CN3CCc4c([nH]c5cc(OC)c(OC)cc45)C3CC12 (stereo unspecified) | 15.2% (active)
28 | Cc1cc2oc3ccc(NCCCn4ccnc4)cc3c(=O)c2cc1C | 1.5%
29 | Cc1ccc(-c2noc(-c3c(C)noc3C)n2)cc1 | 9.16%
30 | CCCCN(C(=O)c1ccc([N+](=O)[O-])o1)c1c(N)n(CCCC)c(=O)[nH]c1=O | 5.49%
31 | CC(=O)c1cccc(-n2c(CCC(=O)O)ccc2-c2ccccc2)c1 | 7.99%
32 | CC(C)(C)c1ccc(C(=O)NC(=S)Nc2ccc(N3CCOCC3)cc2)cc1 | 0.7%
33 | CC(=O)n1c(C=Nc2ccc(Cl)cc2)c(O)c2ccccc21 | 10.7%
34 | Cc1cc(C)n(CC(O)COc2ccccc2)n1 (stereo unspecified) | 6.17%
35 | CCCOc1ccc(Cn2c(=O)oc3ccc(C)cc32)cc1OC | 23.1% (active)
36 | CC(=O)N1CCCc2cc(S(=O)(=O)N3CCCC(C(=O)Nc4cccc(C)c4)C3)ccc21 (stereo unspecified) | 8.68%
37 | Cn1c2c(c(=O)n(C)c1=O)C(C(F)(F)F)(C(F)(F)F)N=C(CCC1CCCCC1)N2 | 9.24%
38 | c1ccc2[nH]c3cc4ncnc4cc3nc2c1 | 27.5% (active)

Row | SMILES | activation
39 | CCOC(=O)N1CCC(Nc2nc3ccccc3nc2NS(=O)(=O)c2ccc(Cl)cc2)CC1 | 11.1%
40 | Cn1c(=O)c2c(nc(NCCNC(=O)c3ccco3)n2Cc2ccccc2Cl)n(C)c1=O | 7.43%
41 | Cc1c(/C=N/O)c2ccccn2c1C=O | 8.72%
42 | Cc1ccc(/C=C2\Oc3c(ccc(O)c3CN3CCN(CCO)CC3)C2=O)cc1 | 34.7% (active)
43 | CSc1nnnn1-c1c(C)cc(C)cc1C | 3.29%
44 | CCN(CC)c1ccc(/C=C(\C#N)C(N)=S)cc1 | 45.5% (active)
45 | COCCN(CCOC)Cc1c(O)ccc2c1O/C(=C\c1ccco1)C2=O | 9.93%
46 | COC1=C/C(=C/c2c(N)n3c(nc2=O)sc2cc(S(C)(=O)=O)ccc23)C=CC1=O | 10.2%
47 | COCCNC(=O)c1c(CS(=O)(=O)c2ccccc2)noc1C(=O)NCc1ccccc1 | -1.16%
48 | CS(=O)(=O)c1ccc(C(=O)OCC(=O)Nc2cccnc2Cl)cc1[N+](=O)[O-] | 13.1% (active)
49 | Cc1ccc(O)c(C(=O)c2cc(C#N)c(=O)n(-c3nccs3)c2)c1 | 8.02%
50 | O=C1S/C(=C\c2ccc(N3CCOCC3)o2)C(=O)N1c1ccccc1 | 62.9% (active)
51 | CC(C)n1cnc2c(NCc3ccccc3)cc(N[C@H](C)CO)cc21 | -7.72%
52 | C#CCOCCOCCOCCNc1nc(N2CCN(C(=O)Cn3cc(CCCCN)nn3)CC2)nc(N2CCN(C(=O)Cn3cc(CC(C)O)nn3)CC2)n1 (stereo unspecified) | 5.79%
53 | O=C(NCc1ccc(Cl)cc1)C1CCN(c2cnccn2)CC1 | 68.5% (active)
54 | COc1cc2cc(CN(Cc3cccnc3)C(=O)NCc3ccccc3)c(=O)[nH]c2cc1OC | 324% (active)
55 | Cc1ccc(C)c(N2CCN(C(=O)c3cc4ccccn4n3)CC2)c1 | 21.1% (active)
56 | CCOc1ccccc1C(=O)NN1C(=O)CCC1=O | 23.7% (active)
